We go through 8 molecules from ChEMBL document CHEMBL1131089, “Physical parameters and biological stability of yttrium(III) diethylenetriaminepentaacetic acid derivative conjugates” (J Med Chem, 1998).

Data set [1] is filed under the species Mus musculus. As to the kind of experiment: Percent injected dose per gram at 168 hour for mice injected with 88Y-Ligand-B 72.3. In kind it is functional, organism-based.
Data set [2] can be described thus: Fraction of 88Y (%) released from chelate after incubation in serum for 15 hours. It counts as ADME. The gist of the method: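 p-Nitrobenzyl DTPA derivatives converted to p-isothiocyanato form, conjugated to antibody B72.3, labeled with 88Y. Conjugates incubated in serum 15 h; released 88Y assessed by size-exclusion HPLC (TSK 3000SW, MES/Cl− buffer 0.02 M MES, 0.15 M NaCl, pH 6.5). 88Y-albumin eluted at 7.7 min, assigned against molecular weight standard. Injectate aliquots counted for HPLC recovery.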

Data set [3] in a line: Yttrium(III) stability constant of the compound. It counts as physicochemical. The gist of the method:
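Spectrophotometric competition at 25 °C, μ = 0.1 M. Y(III) (3.950 × 10⁻⁶ M) with Arsenazo III (2.00 × 10⁻⁵ M) at pH 3.90, titrated with ligand aliquots. Absorbance drop at 652 nm after each equilibration gave conditional constants, converted to log K. Y–AAIII ML and ML₂ constants and extinction coefficients first obtained by titrating dye with YCl₃.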

Molecule `O=C(O)CN(CC(=O)O)[C@@H](Cc1ccc([N+](=O)[O-])cc1)CN(CC(=O)O)[C@@H]1CCCC[C@H]1N(CC(=O)O)CC(=O)O` returned an ID/g femur in data set [1] of 6.1%. In addition, in data set [2], the 88Y-serum came out at 18.5%. Also, the “Log K” value in data set [3] is given as 24.4.

In the case of `O=C(O)CN(CCN(CC(=O)O)C(Cc1ccc([N+](=O)[O-])cc1)CN(CC(=O)O)CC(=O)O)CC(=O)O` (centres undefined), in data set [1], the ID/g femur worked out at 5.2%. Moreover, the 88Y-serum in data set [2] was 7%. Further, the “Log K” value in data set [3] turned out to be 21.7.

`O=C(O)CN(CCN(CC(=O)O)[C@@H]1CCCC[C@H]1N(CC(=O)O)CC(=O)O)CC(=O)O`: the “Log K” value in data set [3] is 24.2.

In data set [1], `CC(CN(CC(=O)O)CC(=O)O)N(CC(=O)O)CC(Cc1ccc([N+](=O)[O-])cc1)N(CC(=O)O)CC(=O)O` (centres undefined) yielded an ID/g femur of 3%. For the same molecule, in data set [2], the 88Y-serum is listed as 4.84%. Moreover, the “Log K” value in data set [3] was 22.5.

As for `CC(CN(CC(=O)O)CC(Cc1ccc([N+](=O)[O-])cc1)N(CC(=O)O)CC(=O)O)N(CC(=O)O)CC(=O)O` (centres undefined), the ID/g femur in data set [1] came out at 2.5%. Also, the 88Y-serum in data set [2] is 6.27%. The “Log K” value in data set [3] turned out to be 22.5.

`O=C(O)CN(CCN(CC(=O)O)CC(=O)O)CCN(CC(=O)O)CC(=O)O` [PENTETIC ACID]: the “Log K” value in data set [3] is on record as 22.4.

`O=C(O)CN(CC(=O)O)[C@H](Cc1ccc([N+](=O)[O-])cc1)CN(CC(=O)O)[C@@H]1CCCC[C@H]1N(CC(=O)O)CC(=O)O`: the ID/g femur in data set [1] turned out to be 3.6%. Also, the 88Y-serum in data set [2] worked out at 3.79%. The “Log K” value in data set [3] is on record as 24.7.

`O=C(O)CN(CCN(CC(=O)O)CC(Cc1ccc([N+](=O)[O-])cc1)N(CC(=O)O)CC(=O)O)CC(=O)O` (centres undefined) showed an ID/g femur in data set [1] of 4.3%. Besides, in data set [3], the “Log K” value came out at 21.5.
